{"source": "ChEMBL document CHEMBL2417481", "about": "“Regioselective synthesis of 6-substituted-2-amino-5-bromo-4(3H)-pyrimidinones and evaluation of their antiviral activity” (Eur J Med Chem, 2013)", "key": {"[1]": {"assay": "Cytotoxicity against human HeLa cells assessed as morphological changes", "type": "cell-based"}, "Coxsackievirus B4 [2]": {"system": "Coxsackievirus B4", "assay": "Antiviral activity against Coxsackievirus B4 infected in human HeLa cells assessed as reduction in virus-induced cytopathogenicity", "type": "functional, organism-based", "settings": "Enterovirus B", "how_it_was_run": "(§1)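 Confluent cell monolayers (Vero, HeLa, HEL or MDCK, as named in each line) were infected with 100 CCID50 of virus while exposed to a range of compound concentrations. Cytopathicity was scored once it was complete in untreated infected controls.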"}, "[3]": {"system": "Mammalian orthoreovirus 1", "assay": "Antiviral activity against Reovirus-1 infected in african green monkey Vero cells assessed as reduction in virus-induced cytopathogenicity", "type": "functional, organism-based", "settings": "Mammalian orthoreovirus 1, Vero", "how_it_was_run": "(§2)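 Confluent Vero monolayers in 96-well plates were inoculated with 100 CCID50 of virus together with varying compound concentrations. Cytopathicity was scored once it was complete in untreated virus-infected control cultures.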"}, "[4]": {"system": "Vesicular stomatitis virus", "assay": "Antiviral activity against Vesicular stomatitis virus infected in human HeLa cells assessed as reduction in virus-induced cytopathogenicity", "type": "functional, organism-based", "how_it_was_run": "as §1"}, "Punta Toro virus": {"system": "Punta Toro virus", "assay": "Antiviral activity against Punta Toro virus infected in african green monkey Vero cells assessed as reduction in virus-induced cytopathogenicity", "type": "functional, organism-based", "how_it_was_run": "as §1"}, "[5]": {"system": "Respiratory syncytial virus", "assay": "Antiviral activity against Respiratory syncytial virus Long infected in human HeLa cells assessed as reduction in virus-induced cytopathogenicity", "type": "functional, organism-based", "how_it_was_run": "as §1"}, "[6]": {"assay": "Cytotoxicity against african green monkey Vero cells assessed as morphological changes", "type": "cell-based", "settings": "chlorocebus sabaeus"}, "Coxsackievirus B4 [7]": {"system": "Coxsackievirus B4", "assay": "Antiviral activity against Coxsackievirus B4 infected in african green monkey Vero cells assessed as reduction in virus-induced cytopathogenicity", "type": "functional, organism-based", "settings": "Enterovirus B", "how_it_was_run": "as §1"}, "Human respirovirus 3": {"system": "Human respirovirus 3", "assay": "Antiviral activity against Parainfluenza virus 3 infected in african green monkey Vero cells assessed as reduction in virus-induced cytopathogenicity", "type": "functional, organism-based", "settings": "Human respirovirus 3, Vero", "how_it_was_run": "as §2"}, "Sindbis virus": {"system": "Sindbis virus", "assay": "Antiviral activity against Sindbis virus infected in african green monkey Vero cells assessed as reduction in virus-induced cytopathogenicity", "type": "functional, organism-based", "how_it_was_run": "as §1"}, "[8]": {"system": "Vesicular stomatitis virus", "assay": "Antiviral activity against Vesicular stomatitis virus infected in human HEL cells assessed as reduction in virus-induced cytopathogenicity", "type": "functional, organism-based", "how_it_was_run": "as §1"}, "[9]": {"assay": "Cytotoxicity against human HEL cells assessed as morphological changes", "type": "cell-based"}, "[10]": {"assay": "Cytotoxicity against MDCK cells assessed as morphological changes", "type": "cell-based, Canis lupus familiaris", "settings": "dog"}, "Influenza B virus": {"system": "Influenza B virus", "assay": "Antiviral activity against Influenza B virus infected in MDCK cells assessed as reduction in virus-induced cytopathogenicity", "type": "functional, organism-based", "how_it_was_run": "as §1"}, "Influenza A virus [11]": {"system": "Influenza A virus", "assay": "Antiviral activity against Influenza A virus H1N1 infected in MDCK cells assessed as reduction in virus-induced cytopathogenicity", "type": "functional, organism-based", "how_it_was_run": "as §1"}, "Influenza A virus [12]": {"system": "Influenza A virus", "assay": "Antiviral activity against Influenza A virus […] infected in MDCK cells assessed as reduction in virus-induced cytopathogenicity", "type": "functional, organism-based", "how_it_was_run": "as §1"}, "Human alphaherpesvirus 1 [13]": {"system": "Human alphaherpesvirus 1", "assay": "Antiviral activity against Herpes simplex virus-1 KOS infected in human HEL cells assessed as reduction in virus-induced cytopathogenicity", "type": "functional, organism-based", "settings": "Human alphaherpesvirus 1, KOS", "how_it_was_run": "as §1"}, "Human alphaherpesvirus 1 [14]": {"system": "Human alphaherpesvirus 1", "assay": "Antiviral activity against thymidine kinase negative […] Herpes simplex virus-1 KOS infected in human HEL cells assessed as reduction in virus-induced cytopathogenicity", "type": "functional, organism-based", "settings": "Human alphaherpesvirus 1, KOS", "how_it_was_run": "as §1"}, "Human alphaherpesvirus 3 [15]": {"system": "Human alphaherpesvirus 3", "assay": "Antiviral activity against thymidine kinase positive Varicella-zoster virus OKA infected in human HEL cells assessed as reduction in virus plaque formation", "type": "functional, cell-based, Human herpesvirus 3 strain Oka vaccine", "settings": "Human alphaherpesvirus 3, OKA", "how_it_was_run": "(§3)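 Confluent HEL fibroblast cultures received 20 PFU of VZV together with varying compound concentrations. Plaque formation was read when it reached completion in untreated virus controls.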"}, "Human alphaherpesvirus 3 [16]": {"system": "Human alphaherpesvirus 3", "assay": "Antiviral activity against thymidine kinase negative Varicella-zoster virus 07-1 infected in human HEL cells assessed as reduction in the virus plaque formation", "type": "functional, organism-based", "settings": "Human alphaherpesvirus 3, 07-1, HEL", "how_it_was_run": "as §3"}, "Cytomegalovirus [17]": {"system": "Cytomegalovirus", "assay": "Antiviral activity against Cytomegalovirus Davis infected in human HEL cells assessed as reduction in virus plaque formation", "type": "functional, organism-based", "settings": "Human betaherpesvirus 5, Davis", "how_it_was_run": "(§4)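 Confluent HEL fibroblasts were inoculated with 100 PFU of CMV at graded compound concentrations. Plaques were counted once formation was complete in untreated infected controls.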"}, "Cytomegalovirus [18]": {"system": "Cytomegalovirus", "assay": "Antiviral activity against Cytomegalovirus AD-169 infected in human HEL cells assessed as reduction in virus plaque formation", "type": "functional, organism-based", "settings": "Human betaherpesvirus 5, AD-169, HEL", "how_it_was_run": "as §4"}, "Felid alphaherpesvirus 1": {"system": "Felid alphaherpesvirus 1", "assay": "Antiviral activity against Feline Herpes virus infected in cat CRFK cells assessed as inhibition of virus-induced cytopathic effect by MTS assay", "type": "functional, organism-based", "settings": "Felid alphaherpesvirus 1, CRFK"}, "Feline coronavirus": {"system": "Feline coronavirus", "assay": "Antiviral activity against Feline coronavirus infected in cat CRFK cells assessed as inhibition of virus-induced cytopathic effect by MTS assay", "type": "functional, organism-based", "settings": "Alphacoronavirus 1, CRFK"}, "[19]": {"assay": "Cytotoxicity against cat CRFK cells assessed as cell viability by MTS assay", "type": "cell-based, Felis catus"}, "Human alphaherpesvirus 2": {"system": "Human alphaherpesvirus 2", "assay": "Antiviral activity against Herpes simplex virus-2 G infected in human HEL cells assessed as reduction in virus-induced cytopathogenicity", "type": "functional, organism-based", "settings": "Human alphaherpesvirus 2, strain G", "how_it_was_run": "as §1"}}}
{"smiles": "Nc1ncnc2c1ncn2C[C@H](O)CO", "note": "[(S)-DHPA]", "values": [{"measurement": "MCC", "setting": "[1]", "result": "> 250", "unit": "µM"}, {"measurement": "EC50", "setting": "Coxsackievirus B4 [2]", "result": "> 250", "unit": "µM"}, {"measurement": "EC50", "setting": "[3]", "result": "> 250", "unit": "µM"}, {"measurement": "EC50", "setting": "[4]", "result": "> 250", "unit": "µM"}, {"measurement": "EC50", "setting": "Punta Toro virus", "result": "> 250", "unit": "µM"}, {"measurement": "EC50", "setting": "[5]", "result": "> 250", "unit": "µM"}, {"measurement": "MCC", "setting": "[6]", "result": "> 250", "unit": "µM"}, {"measurement": "EC50", "setting": "Coxsackievirus B4 [7]", "result": "> 250", "unit": "µM"}, {"measurement": "EC50", "setting": "Human respirovirus 3", "result": "> 250", "unit": "µM"}, {"measurement": "EC50", "setting": "Sindbis virus", "result": "> 250", "unit": "µM"}]}
{"smiles": "Nc1nc2c(ncn2COCCO)c(=O)[nH]1", "note": "[ACYCLOVIR]", "values": [{"measurement": "EC50", "setting": "[8]", "result": "> 250", "unit": "µM"}, {"measurement": "MCC", "setting": "[9]", "result": "> 250", "unit": "µM"}]}
{"smiles": "NC12CC3CC(CC(C3)C1)C2", "note": "[AMANTADINE]", "values": [{"measurement": "MCC", "setting": "[10]", "result": "> 200", "unit": "µM"}, {"measurement": "EC50", "setting": "Influenza B virus", "result": "> 200", "unit": "µM"}, {"measurement": "EC50", "setting": "Influenza A virus [11]", "result": 140, "unit": "µM"}, {"measurement": "EC50", "setting": "Influenza A virus [12]", "result": 0.8, "unit": "µM"}]}
{"smiles": "O=c1[nH]c(=O)n([C@H]2C[C@H](O)[C@@H](CO)O2)cc1/C=C/Br", "note": "[BRIVUDINE]", "values": [{"measurement": "EC50", "setting": "Human alphaherpesvirus 1 [13]", "result": 0.4, "unit": "µM"}, {"measurement": "EC50", "setting": "Human alphaherpesvirus 1 [14]", "result": "> 250", "unit": "µM"}, {"measurement": "EC50", "setting": "[8]", "result": "> 250", "unit": "µM"}, {"measurement": "EC50", "setting": "Human alphaherpesvirus 3 [15]", "result": 0.02, "unit": "µM"}, {"measurement": "MCC", "setting": "[9]", "result": "> 250", "unit": "µM"}, {"measurement": "EC50", "setting": "Human alphaherpesvirus 3 [16]", "result": 33, "unit": "µM"}]}
{"smiles": "Nc1ccn(C[C@@H](CO)OCP(=O)(O)O)c(=O)n1", "note": "[CIDOFOVIR]", "values": [{"measurement": "EC50", "setting": "Cytomegalovirus [17]", "result": 0.51, "unit": "µM"}, {"measurement": "EC50", "setting": "[8]", "result": "> 250", "unit": "µM"}, {"measurement": "EC50", "setting": "Cytomegalovirus [18]", "result": 3.1, "unit": "µM"}, {"measurement": "MCC", "setting": "[9]", "result": "> 250", "unit": "µM"}]}
{"smiles": "Nc1nc2c(ncn2COC(CO)CO)c(=O)[nH]1", "note": "[GANCICLOVIR]", "values": [{"measurement": "EC50", "setting": "Human alphaherpesvirus 1 [13]", "result": "> 100", "unit": "µM"}, {"measurement": "EC50", "setting": "Cytomegalovirus [17]", "result": 0.38, "unit": "µM"}, {"measurement": "MCC", "setting": "[1]", "result": "> 100", "unit": "µM"}, {"measurement": "EC50", "setting": "Felid alphaherpesvirus 1", "result": 0.9, "unit": "µM"}, {"measurement": "EC50", "setting": "Cytomegalovirus [18]", "result": 3.1, "unit": "µM"}, {"measurement": "EC50", "setting": "Feline coronavirus", "result": "> 100", "unit": "µM"}, {"measurement": "MCC", "setting": "[9]", "result": "> 100", "unit": "µM"}, {"measurement": "MCC", "setting": "[19]", "result": "> 100", "unit": "µM"}, {"measurement": "EC50", "setting": "Human alphaherpesvirus 2", "result": 0.9, "unit": "µM"}]}
{"smiles": "NC(=O)c1ncn([C@@H]2O[C@H](CO)[C@@H](O)[C@H]2O)n1", "note": "[RIBAVIRIN]", "values": [{"measurement": "MCC", "setting": "[1]", "result": "> 250", "unit": "µM"}, {"measurement": "EC50", "setting": "Coxsackievirus B4 [2]", "result": 22, "unit": "µM"}, {"measurement": "EC50", "setting": "[3]", "result": "> 250", "unit": "µM"}, {"measurement": "MCC", "setting": "[10]", "result": "> 100", "unit": "µM"}, {"measurement": "EC50", "setting": "Influenza B virus", "result": 8.3, "unit": "µM"}, {"measurement": "EC50", "setting": "Punta Toro virus", "result": 112, "unit": "µM"}, {"measurement": "EC50", "setting": "Influenza A virus [11]", "result": 9.6, "unit": "µM"}, {"measurement": "EC50", "setting": "[5]", "result": 5, "unit": "µM"}, {"measurement": "MCC", "setting": "[6]", "result": "> 250", "unit": "µM"}, {"measurement": "EC50", "setting": "Influenza A virus [12]", "result": 7.2, "unit": "µM"}, {"measurement": "EC50", "setting": "Coxsackievirus B4 [7]", "result": "> 250", "unit": "µM"}, {"measurement": "EC50", "setting": "Sindbis virus", "result": "> 250", "unit": "µM"}]}
{"smiles": "CC(N)C12CC3CC(CC(C3)C1)C2", "note": "(centres undefined) [RIMANTADINE]", "values": [{"measurement": "MCC", "setting": "[10]", "result": "> 200", "unit": "µM"}, {"measurement": "EC50", "setting": "Influenza B virus", "result": "> 200", "unit": "µM"}]}
